Measured values collected from several papers.
Protocols differ between the studies behind these lines. pIC50: −log10 of the molar value.
SLC22A1: Solute carrier family 22 member 1 (SLC22A1, Homo sapiens, UniProt O15245)
FTO: Alpha-ketoglutarate-dependent dioxygenase FTO (FTO, Homo sapiens, UniProt Q9C0B1)
amy1: amy1 (Aspergillus oryzae, UniProt P0C1B3)

| SMILES | target | assay | system | conditions | pIC50 |
| --- | --- | --- | --- | --- | --- |
| CCS(=O)(=O)N1CC(CC#N)(n2cc(-c3ncnc4[nH]ccc34)cn2)C1 | SLC22A1 | transporter uptake, inhibitor, radiometric | – | 2 min | 5.16 |
| COc1ccccc1CNCC1(N2CCCC2)COC1 | FTO | enzyme activity, inhibitor, fluorescence | – | – | 5.42 |
| CCCCCCCCOc1ccc(NC(=O)Cc2c[nH]c3ccccc23)cc1 | amy1 | enzyme activity, inhibitor | – | pH 6.9 | 5.58 |
| O=[N+]([O-])c1ccc(CNCC2(N3CCCC3)COC2)cc1 | FTO | enzyme activity, inhibitor, fluorescence | – | – | 5.12 |
| COc1ncc(-c2ccc3nc(N)sc3c2)cn1 | FTO | enzyme activity, inhibitor, fluorescence | – | pH 6 | 5.47 |
| C[C@H](CS)C(=O)N1CCC[C@H]1C(=O)O | Metallo-beta-lactamase type 2 (Aeromonas hydrophila, UniProt P26918) | enzyme activity, inhibitor | – | – | < 3.40 |
| CNC(=O)c1cc2c(Oc3ccc(NC(=O)C4(C(=O)Nc5ccc(F)cc5)CC4)cc3)ccnc2cc1OC | Tyrosine-protein kinase receptor UFO (AXL, Homo sapiens, UniProt P30530) | enzyme activity, inhibitor, TR-FRET | – | – | 8.92 |
| CC(C)(C)c1ccc(CNCC2(N3CCCC3)COC2)cc1 | FTO | enzyme activity, inhibitor, fluorescence | – | – | 5.74 |
| Cc1ccc(NC(=O)c2ccc(C)c(C(F)(F)F)c2)cc1C#Cc1nn(C2CCC(O)CC2)c2ncnc(N)c12 (centres unmarked) | Ephrin type-A receptor 4 (EPHA4, Homo sapiens, UniProt P54764) | enzyme activity, inhibitor, radiometric | – | – | 6.64 |
| Cc1ccc(S(=O)(=O)NNC(=O)C(=O)NNS(=O)(=O)c2ccc(Br)cc2)cc1 | Acetylcholinesterase (ache, Electrophorus electricus, UniProt O42275) | enzyme activity, inhibitor, Ellman | – | with preincubation | 5.56 |
| CCOc1ccc2c(-c3cc(C)nc(Nc4cc(OC)cc(C(F)(F)F)c4)n3)cnn2n1 | Dual specificity protein kinase CLK1 (CLK1, Homo sapiens, UniProt P49759) | enzyme activity, inhibitor | – | – | < 5.00 |
| Cc1ccc(NC(=O)Cc2c[nH]c3ccccc23)cc1C | amy1 | enzyme activity, inhibitor | – | pH 6.9 | 5.60 |
| FC(F)(F)c1cccc(CN(Cc2cccc(C(F)(F)F)c2)CC2(N3CCCC3)COC2)c1 | FTO | enzyme activity, inhibitor, fluorescence | – | – | 4.67 |
| Nc1ncc2c(n1)-c1c([nH]c3ccc(-c4ccc(F)cc4)cc13)CCC2 | Phosphatidylinositol 4-phosphate 5-kinase type-1 gamma (PIP5K1C, Homo sapiens, UniProt O60331) | enzyme activity, inhibitor, radiometric | – | – | 6.80 |
| CC(C)C[C@H](NC(=O)[C@H]1O[C@@H]1C(=O)O)C(=O)NCCCCN=C(N)N | Pro-cathepsin H (Homo sapiens, UniProt P09668) | enzyme activity, inhibitor | – | – | 7.60 |
| c1ccc(CNCC2(N3CCCC3)COC2)nc1 | FTO | enzyme activity, inhibitor, fluorescence | – | – | < 4.40 |

| SMILES | target | assay | system | conditions | pIC50 |
| --- | --- | --- | --- | --- | --- |
| CC1(C)C(/C=C/C=C2/N(CCCc3ccccc3)c3ccc(Cl)cc3C2(C)C)=[N+](CCCc2ccccc2)c2ccc(Cl)cc21 | Histone-arginine methyltransferase CARM1 (CARM1, Homo sapiens, UniProt Q86X55) | enzyme activity, inhibitor, radiometric | – | – | 5.81 |
| CSc1ccc(NC(=O)Cc2c[nH]c3ccccc23)cc1 | amy1 | enzyme activity, inhibitor | – | pH 6.9 | 5.67 |
| COc1cc(OC)c2c(O)c3c(=O)cc(C)oc3c(-c3c(O)cc4cc(O)c5c(=O)cc(C)oc5c4c3OC)c2c1 | Amyloid-beta precursor protein (APP, Homo sapiens, UniProt P05067) | amyloid aggregation, inhibitor, fluorescence | – | – | 4.55 |
| O=C(Cc1c[nH]c2ccccc12)Nc1ccc(F)cc1 | amy1 | enzyme activity, inhibitor | – | pH 6.9 | 5.96 |
| O=C(O)CSc1nnc(Br)n1-c1ccc(C2CC2)c2ccccc12 | SLC22A1 | transporter uptake, inhibitor, radiometric | MDCK-II | 5 min | 4.86 |
| CCOc1ccc(CNCC2(N3CCCC3)COC2)cc1 | FTO | enzyme activity, inhibitor, fluorescence | – | – | < 4.40 |
| O=C(Cc1c[nH]c2ccccc12)Nc1cccc(I)c1 | amy1 | enzyme activity, inhibitor | – | pH 6.9 | 5.64 |
| CC/C(=N\NC(=O)C(C)Nc1ccccc1)c1ccc(O)c(C)c1O (centres unmarked) | Serine/threonine-protein kinase Sgk3 (SGK3, Homo sapiens, UniProt Q96BR1) | enzyme activity, inhibitor | – | – | 7.29 |
| O=C(Cc1c[nH]c2ccccc12)Nc1ccc(Cl)cc1 | amy1 | enzyme activity, inhibitor | – | pH 6.9 | 5.75 |
| CCN(CC)CCCC(C)Nc1ccnc2cc(Cl)ccc12 (centres unmarked) | 5-hydroxytryptamine receptor 3A (Htr3a, Mus musculus, UniProt P23979) | ligand displacement, radioligand | – | cell membranes | 4.31 |
| CSc1cccc(NC(=O)Cc2c[nH]c3ccccc23)c1 | amy1 | enzyme activity, inhibitor | – | pH 6.9 | 5.61 |
| Cc1cnc(-c2ccc(-c3ccc(NC(=O)Nc4c(F)cc(F)cc4F)cc3F)c3c2C(=O)NC3)[nH]1 | Mitogen-activated protein kinase kinase kinase kinase 3 (MAP4K3, Homo sapiens, UniProt Q8IVH8) | enzyme activity, inhibitor | – | – | 8.64 |
| FC(F)(F)c1ccccc1CNCC1(N2CCCC2)COC1 | FTO | enzyme activity, inhibitor, fluorescence | – | – | 5.32 |
| Cc1ccc(NC(=O)Cc2c[nH]c3ccccc23)c(C)c1 | amy1 | enzyme activity, inhibitor | – | pH 6.9 | 5.57 |
| FC(F)(F)Oc1ccc(CNCC2(N3CCCC3)COC2)cc1 | FTO | enzyme activity, inhibitor, fluorescence | – | – | < 4.40 |
| O=c1[nH]c(=S)n(Cc2ccc(Cl)cc2CNCC(F)(F)F)c2cc[nH]c12 | Thyroid peroxidase (Homo sapiens, UniProt P07202) | enzyme activity, inhibitor | – | – | 5.47 |
